Measurements reported in ChEMBL document CHEMBL1152567, “Synthesis and analgesic profile of conformationally constrained N-acylhydrazone analogues: discovery of novel N-arylideneamino quinazolin-4(3H)-one compounds derived from natural safrole” (2009).
Active and inactive are the calls of the source.

Experiments:
[1] = tested on: Mus musculus; assay: Antinociceptive activity in Albino mouse assessed as inhibition of acetic acid-induced abdominal constriction at 100 umol/kg, po treated 1 hr before acetic acid challenge relative to control; type: functional; conditions: Abdomen
Procedure, shortened: (§1)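 Albino mice of both sexes (18–23 g), dosed orally as a suspension in 5% arabic gum in saline. Acetic acid given ip 1 h later. Constrictions counted for 20 min, starting 10 min after injection. Expressed as % inhibition versus vehicle controls. Dose–response over 0.3–100 µmol/kg. Mean ± SEM of n animals; one-way ANOVA, Dunnett, P<0.01.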

[2] = species on record: Oryctolagus cuniculus; assay: Inhibition of arachidonic acid-induced rabbit platelet aggregation by turbidimetric method; type: functional
Procedure, shortened: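 Rabbits (2.5–3.0 kg) bled from the central ear artery into 3.8% trisodium citrate (9:1). PRP was spun at 1800 rpm and PPP at 3600 rpm, 10 min each at room temperature. PRP was stirred at 900 rpm at 37 °C, with compound or 0.5% DMSO vehicle added 5 min before arachidonic acid (200 µM in methods; 100 µM elsewhere). Read-out was percent of AA aggregation.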

[3] = tested on: Rattus norvegicus; assay: Antiinflammatory activity in Albino rat assessed as inhibition of carrageenan-induced paw edema at 100 umol/kg, ip; set-up: scale not given: the % may be the effect or the level left
[4] = tested on: Mus musculus; assay: Antinociceptive activity in po treated Albino mouse assessed as inhibition of acetic acid-induced abdominal constriction treated 1 hr before acetic acid challenge; type: functional; conditions: Abdomen; procedure, shortened: as §1
[5] = tested on: Mus musculus; assay: Antinociceptive activity in Albino swiss mouse assessed as inhibition of formalin induced pain at 100 umol/kg, ip treated 1 hr before formalin challenge; type: functional, organism-based
Procedure, shortened: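 Albino Swiss mice of both sexes (18–25 g), fasted 8 h, dosed ip in 5% arabic gum. 60 min later, 20 µL of 2.5% formalin subplantar in one hind paw. Time spent licking or biting the paw scored at 0–5 min (neurogenic phase) and 15–30 min (inflammatory phase). Mean ± SEM, n=6–12; two-way ANOVA, Bonferroni.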

[6] = tested on: Rattus norvegicus; assay: Antiinflammatory activity in Albino rat assessed as inhibition of carrageenan-induced paw edema at 10 umol/kg, ip; type: functional
Procedure, shortened: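 Albino rats of both sexes (150–200 g), dosed as a suspension in 1% tween 80 in saline. 1 h later, 1% carrageenan (0.1 mg/paw) into one hind paw subplantar, saline into the other. Paw volumes by plethysmometer at 3 h; edema is the difference between the paws. Expressed as % inhibition versus vehicle controls.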

[7] = tested on: Rattus norvegicus; assay: Analgesic activity in carrageenan-induced Wistar rat hyperalgesia model assessed as reduction in latency time at 100 umol/kg, ip treated 60 mins before carrageen challenge; type: functional; set-up: scale not given: the % may be the effect or the level left
Procedure, shortened: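 Wistar rats, dosed ip in 1% tween 80 in saline. Carrageenan 1 mg/paw intraplantar in left paw, saline in right, 100 µL each. Left-paw withdrawal latency on 51 ± 0.1 °C plate at 0, 30, 60, 120, 180, 240 min; cut-off 20 s. Hyperalgesia taken as latency at time 0 minus later latency. Mean ± SEM, n=8–10; one-way ANOVA, Dunnett.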

[8] = tested on: Mus musculus; assay: Analgesic activity in Swiss mouse assessed as response to thermal stimulation at 100 umol/kg, ip by Hot-plate test; type: functional, organism-based
Procedure, shortened: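 Swiss mice of both sexes, fasted 8 h, water ad libitum; dosed ip in 1% tween in saline. Placed on plate at 55 ± 0.1 °C; paw licking or withdrawal timed. Two control readings 30 min apart set baseline latency; cut-off three times control mean. Latency recorded every 30 min after dosing for 150 min. Mean ± SEM, n=7.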

SMILES	inhibition in vivo at 100 µmol/kg [1] [%]	inhibition [2]	also measured
Cc1nc2cc3c(cc2c(=O)n1/N=C/c1ccsc1)OCO3	34.7	inactive	
Cc1nc2cc3c(cc2c(=O)n1/N=C/c1ccccn1)OCO3	18.5	inactive	
COc1ccc2c(c1)c(CC(=O)O)c(C)n2C(=O)c1ccc(Cl)cc1 [INDOMETHACIN]			Activity [3]: 61%
Cc1nc2cc3c(cc2c(=O)n1/N=C/c1cccs1)OCO3	10.7	inactive	
Cc1nc2cc3c(cc2c(=O)n1/N=C/c1ccncc1)OCO3	38.5	inactive	
Cc1c(N(C)CS(=O)(=O)[O-])c(=O)n(-c2ccccc2)n1C.[Na+] [DIPYRONE SODIUM]	36		ED50 [4]: 144 µmol/kg
Cc1nc2cc3c(cc2c(=O)n1/N=C/c1ccc(C(C)C)cc1)OCO3	32.9	inactive	
Cc1nc2cc3c(cc2c(=O)n1/N=C/c1ccco1)OCO3	16.9	inactive	
Cc1nc2cc3c(cc2c(=O)n1/N=C/c1cccnc1)OCO3	35.2	inactive	
Cc1nc2cc3c(cc2c(=O)n1/N=C/c1ccc(N(C)C)cc1)OCO3	43	inactive	inhibition [5]: Active; inhibition [6]: inactive; ED50 [4]: 5.4 µmol/kg; Activity [7]: 50%; Activity [8]: inactive
Cc1nc2cc3c(cc2c(=O)n1/N=C/c1ccccc1)OCO3	17.6	inactive	
C/C(=N\n1c(C)nc2cc3c(cc2c1=O)OCO3)c1cccs1	45.3	inactive	inhibition [5]: Active; inhibition [6]: inactive; ED50 ([4]; read-out: ED50): 3.5 mg/kg; Activity [7]: 50%; Activity [8]: inactive
